Assay results from ChEMBL document CHEMBL1148721 (J Med Chem, 2007).

Test system: not listed separately
Assay: Agonist activity at GABAC rho 1 receptor S168T mutant expressed in tsA-201 cells by FMP assay
Format: functional, cell-based
Conditions: Homo sapiens, tsA201; read-out: EC50
In the case of `Cc1[nH]cnc1CC(=O)O`, the EC50 is reported as > 1000 µM.
With `O=C(O)Cc1[nH]cnc1-c1ccccc1` the EC50 was > 3000 µM.
With `Cc1ccc(-c2nc[nH]c2CC(=O)O)cc1` the EC50 was > 3000 µM.
In the case of `O=C(O)Cc1[nH]cnc1-c1ccc(F)cc1`, the EC50 is reported as > 3000 µM.
`O=C(O)Cc1c[nH]cn1` [IMIDAZOLE ACETIC ACID] gave an EC50 of 100 µM.
Work on `NCc1cc(O)no1` [MUSCIMOL] yielded an EC50 of 24 µM.

Same assay, conditions: Homo sapiens, tsA201; read-out: Log EC50 (converted)
With `NCc1cc(O)no1` [MUSCIMOL] the EC50 was 25.1 µM.

Biological target: not listed separately
Assay: Displacement of [3H]muscimol from GABAA receptor in rat brain membrane
Format: cell membranes
Conditions: not given
Summary of the method: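 Native GABAA receptor affinity was measured by [3H]muscimol binding to rat brain membranes. Ki was calculated from pKi; ≥3 experiments in duplicate.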
For `O=C(O)Cc1c[nH]c(Cl)n1`, the Ki was > 100 µM.
For `Cc1nc(CC(=O)O)c[nH]1`, the Ki was > 100 µM.
For `Cc1[nH]cnc1CC(=O)O`, the Ki was 67 µM and the “Log Ki” value was -4.2.
In the case of `O=C(O)Cc1[nH]cnc1-c1ccccc1`, the Ki is reported as > 100 µM.
In the case of `Cc1cccc(-c2nc[nH]c2CC(=O)O)c1`, the Ki is reported as > 100 µM.
For `CC1N=C(CC(=O)O)C(c2ccccc2)=N1` (stereo unspecified), the Ki was > 100 µM.
With `Cc1ccccc1-c1nc[nH]c1CC(=O)O` the Ki was > 100 µM.
For `Cc1ccc(-c2nc[nH]c2CC(=O)O)cc1`, the Ki was > 100 µM.
In the case of `O=C(O)Cc1[nH]cnc1I`, the Ki is reported as > 100 µM.
With `O=C(O)Cc1[nH]cnc1-c1ccc(F)cc1` the Ki was > 100 µM.
For `O=C(O)Cc1[nH]c(Cl)nc1-c1ccccc1`, the Ki was > 100 µM.
For `O=C(O)Cc1c[nH]c(-c2ccccc2)n1`, the Ki was > 100 µM.
With `O=C(O)Cc1c[nH]cn1` [IMIDAZOLE ACETIC ACID] the Ki was 0.65 µM and the “Log Ki” value was -6.2.

Test system: not listed separately
Assay: Agonist activity at human GABA alpha-1-beta-2-gamma-2s receptor expressed in Xenopus oocytes by two electrode voltage-clamp assay
Format: functional, cell-based
Conditions: Oocyte
In the case of `O=C(O)Cc1c[nH]c(Cl)n1`, the EC50 is reported as > 1000 µM.
With `Cc1[nH]cnc1CC(=O)O` the EC50 was > 1000 µM.
In the case of `O=C(O)Cc1[nH]cnc1-c1ccccc1`, the EC50 is reported as > 1000 µM.
In the case of `CC1N=C(CC(=O)O)C(c2ccccc2)=N1` (stereo unspecified), the EC50 is reported as > 1000 µM.

Test system: not listed separately
Assay: Agonist activity at human GABAC rho 1 receptor expressed in HEK293 cells by FMP assay
Format: functional, cell-based
Conditions: Homo sapiens, HEK293
In the case of `Cc1nc(CC(=O)O)c[nH]1`, the EC50 is reported as > 1000 µM.
`Cc1[nH]cnc1CC(=O)O` showed an EC50 of 22 µM.
`O=C(O)Cc1[nH]cnc1-c1ccccc1` gave an EC50 of 420 µM.
For `Cc1cccc(-c2nc[nH]c2CC(=O)O)c1`, the EC50 was > 1000 µM.
For `CC1N=C(CC(=O)O)C(c2ccccc2)=N1` (stereo unspecified), the EC50 was > 1000 µM.
For `Cc1ccccc1-c1nc[nH]c1CC(=O)O`, the EC50 was > 1000 µM.
`Cc1ccc(-c2nc[nH]c2CC(=O)O)cc1` showed an EC50 of 240 µM.
For `O=C(O)Cc1[nH]cnc1I`, the EC50 was > 1000 µM.
`O=C(O)Cc1[nH]cnc1-c1ccc(F)cc1` showed an EC50 of 210 µM.
For `O=C(O)Cc1[nH]c(Cl)nc1-c1ccccc1`, the EC50 was > 1000 µM.
For `O=C(O)Cc1c[nH]c(-c2ccccc2)n1`, the EC50 was > 1000 µM.
Work on `O=C(O)Cc1c[nH]cn1` [IMIDAZOLE ACETIC ACID] yielded an EC50 of 13 µM.
In the case of `O=C(O)C1=CCNCC1` [ISOGUVACINE], the EC50 is reported as 67 µM.
With `NCc1cc(O)no1` [MUSCIMOL] the EC50 was 2.2 µM.

Same assay, conditions: hek293
For `CP(=O)(O)C1=CCNCC1`, the Ki was 1.3 µM.

Test system: not listed separately
Assay: Agonist activity at human GABAC rho 1 receptor expressed in HEK293 cells by FMP assay relative to GABA
Format: functional
Conditions: not given
Summary of the method: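 Stable human ρ1 HEK293 clone kept in 1 mg/mL G-418 and plated on poly-D-lysine plates for 16-24 h. Dye loading for 30 min at 37 °C in HBSS + 20 mM HEPES pH 7.4. Emission at 560 nm (excitation 530 nm) recorded before and up to 1 min after agonist. Concentration-response curves built from maximal responses; Rmax given as % of GABA; duplicates, ≥3 experiments.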
Molecule `Cc1[nH]cnc1CC(=O)O` has an RUmax of 95%.
With `O=C(O)Cc1[nH]cnc1-c1ccccc1` the RUmax was 98%.
In the case of `Cc1ccc(-c2nc[nH]c2CC(=O)O)cc1`, the RUmax is reported as 111%.
In the case of `O=C(O)Cc1[nH]cnc1-c1ccc(F)cc1`, the RUmax is reported as 115%.
In the case of `NCCCC(=O)O` [GAMMA-AMINOBUTYRIC ACID], the RUmax is reported as 100%.
Molecule `O=C(O)Cc1c[nH]cn1` [IMIDAZOLE ACETIC ACID] has an RUmax of 32%.
Molecule `O=C(O)C1=CCNCC1` [ISOGUVACINE] has an RUmax of 97%.
Molecule `NCc1cc(O)no1` [MUSCIMOL] has an RUmax of 101%.

Test system: not listed separately
Assay: Agonist activity at GABAC rho 1 receptor expressed in tsA-201 cells by FMP assay
Format: functional, cell-based
Conditions: Homo sapiens, tsA201; read-out: EC50
`Cc1[nH]cnc1CC(=O)O` gave an EC50 of 11 µM.
In the case of `O=C(O)Cc1[nH]cnc1-c1ccccc1`, the EC50 is reported as 140 µM.
`Cc1ccc(-c2nc[nH]c2CC(=O)O)cc1` showed an EC50 of 220 µM.
Work on `O=C(O)Cc1[nH]cnc1-c1ccc(F)cc1` yielded an EC50 of 330 µM.
`O=C(O)Cc1c[nH]cn1` [IMIDAZOLE ACETIC ACID] gave an EC50 of 5.5 µM.
Molecule `NCc1cc(O)no1` [MUSCIMOL] has an EC50 of 0.62 µM.

Same assay, conditions: Homo sapiens, tsA201; read-out: Log EC50 (converted)
`Cc1[nH]cnc1CC(=O)O` gave an EC50 of 10 µM.
For `O=C(O)Cc1[nH]cnc1-c1ccccc1`, the EC50 was 158 µM.
`Cc1ccc(-c2nc[nH]c2CC(=O)O)cc1` gave an EC50 of 200 µM.
For `O=C(O)Cc1[nH]cnc1-c1ccc(F)cc1`, the EC50 was 316 µM.
`O=C(O)Cc1c[nH]cn1` [IMIDAZOLE ACETIC ACID] showed an EC50 of 5.01 µM.
With `NCc1cc(O)no1` [MUSCIMOL] the EC50 was 0.631 µM.

Test system: not listed separately
Assay: Agonist activity at GABAC rho 1 receptor expressed in tsA-201 cells by FMP assay relative to GABA
Format: functional, Homo sapiens
Conditions: not given
Summary of the method: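 Human ρ1 (WT) transiently expressed in tsA-201 cells via Polyfect, plated on poly-D-lysine plates 16-24 h post-transfection and assayed next day. Cells loaded with membrane potential dye in HBSS + 20 mM HEPES pH 7.4, 30 min at 37 °C. Fluorescence read (ex 530/em 560 nm) before and up to 1 min after agonist addition. Rmax expressed as % of GABA maximal response; ≥3 experiments in duplicate.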
Molecule `Cc1[nH]cnc1CC(=O)O` has an RUmax of 106%.
For `O=C(O)Cc1[nH]cnc1-c1ccccc1`, the RUmax was 131%.
Work on `Cc1ccc(-c2nc[nH]c2CC(=O)O)cc1` yielded an RUmax of 127%.
For `O=C(O)Cc1[nH]cnc1-c1ccc(F)cc1`, the RUmax was 94%.
`NCCCC(=O)O` [GAMMA-AMINOBUTYRIC ACID] gave an RUmax of 100%.
In the case of `O=C(O)Cc1c[nH]cn1` [IMIDAZOLE ACETIC ACID], the RUmax is reported as 37%.
`NCc1cc(O)no1` [MUSCIMOL] showed an RUmax of 104%.

Test system: not listed separately
Assay: Agonist activity at GABAC rho 1 receptor S168T mutant expressed in tsA-201 cells by FMP assay relative to GABA
Format: functional, Homo sapiens
Conditions: not given
Summary of the method: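 tsA-201 cells transiently transfected with human ρ1 Ser168Thr cDNA, plated on poly-D-lysine after 16-24 h and assayed the next day. Cells loaded with membrane potential dye in HBSS/20 mM HEPES pH 7.4 for 30 min at 37 °C. Fluorescence (ex 530/em 560 nm) read up to 1 min after agonist addition. Rmax given as % of GABA maximum at the same receptor; duplicates, at least three experiments.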
For `NCCCC(=O)O` [GAMMA-AMINOBUTYRIC ACID], the RUmax was 100%.
With `O=C(O)Cc1c[nH]cn1` [IMIDAZOLE ACETIC ACID] the RUmax was 10%.
In the case of `NCc1cc(O)no1` [MUSCIMOL], the RUmax is reported as 96%.

Test system: not listed separately
Assay: Agonist activity at human GABAC rho 1 receptor expressed in HEK293 cells by Whole-cell patch-clamp technique relative to GABA
Format: functional
Conditions: not given
Summary of the method: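 HEK293 cells cotransfected with human ρ1 plus GFP (Targefect) and recorded 20-72 h later by whole-cell patch clamp at -60 mV, 20-22 °C. Bath solution: 140 mM NaCl, HEPES, pH 7.35. Agonists applied by gravity-fed multibarrel perfusion. Hill equation fitted to obtain EC50, nH and Imax; maximal response as % of GABA; ≥5 cells.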
Molecule `Cc1[nH]cnc1CC(=O)O` has an RUmax of 66%.
Molecule `NCCCC(=O)O` [GAMMA-AMINOBUTYRIC ACID] has an RUmax of 100%.
For `O=C(O)Cc1c[nH]cn1` [IMIDAZOLE ACETIC ACID], the RUmax was 7.5%.

Test system: not listed separately
Assay: Agonist activity at human GABAC rho 1 receptor expressed in HEK293 cells by Whole-cell patch-clamp technique
Format: functional, cell-based
Conditions: read-out: EC50
`Cc1[nH]cnc1CC(=O)O` gave an EC50 of 31 µM.
With `O=C(O)Cc1c[nH]cn1` [IMIDAZOLE ACETIC ACID] the EC50 was 5.5 µM.

Same assay, conditions: read-out: Log EC50 (converted)
With `Cc1[nH]cnc1CC(=O)O` the EC50 was 31.6 µM.
`O=C(O)Cc1c[nH]cn1` [IMIDAZOLE ACETIC ACID] showed an EC50 of 5.5 µM.

Test system: not listed separately
Assay: cells
Format: functional, cell-based
Conditions: HEK293; read-out: EC50
With `Cc1[nH]cnc1CC(=O)O` the EC50 was > 1000 µM.
Work on `O=C(O)Cc1c[nH]cn1` [IMIDAZOLE ACETIC ACID] yielded an EC50 of 20 µM.

Same assay, conditions: HEK293; read-out: Log EC50 (converted)
Molecule `O=C(O)Cc1c[nH]cn1` [IMIDAZOLE ACETIC ACID] has an EC50 of 20 µM.

Test system: not listed separately
Assay: Agonist activity at rat GABA alpha-1-T129S-beta-2-gamma-2 receptor mutant expressed in HEK293 cells by Whole-cell patch-clamp technique relative to GABA
Format: functional
Conditions: not given
Summary of the method: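 Rat α1(Thr129Ser) with β2 and γ2S (1:1:2) transiently co-transfected with a GFP plasmid into HEK293 cells; whole-cell patch-clamp 20-72 h after transfection at 20-22 °C, clamp usually -60 mV, extracellular solution pH 7.35. Agonist applied by perfusion pipette. Hill-equation fit gives EC50 and Imax; maximal response as % of GABA maximum; at least five cells.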
`NCCCC(=O)O` [GAMMA-AMINOBUTYRIC ACID] gave an RUmax of 100%.
In the case of `O=C(O)Cc1c[nH]cn1` [IMIDAZOLE ACETIC ACID], the RUmax is reported as 39%.

Test system: not listed separately
Assay: Antagonist activity at human GABAc rho 1 receptor expressed in HEK293 cells by FMP assay
Format: functional, cell-based
Conditions: not given
Summary of the method: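 Stable HEK293 line expressing human ρ1 (selected under G-418). Antagonist included with the loading dye in HBSS/20 mM HEPES pH 7.4 for 30 min at 37 °C, then agonist added. Fluorescence (ex 530/em 560 nm) read up to 1 min. Ki from inhibition curves by the Cheng-Prusoff relation using agonist concentration and EC50; duplicates, at least three experiments.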
With `Oc1noc2c1CCNC2` [GABOXADOL] the Ki was 100 µM and the “Log Ki” value was -4.

Biological target: GABA A receptor alpha-1/beta-2/gamma-2 (Rattus norvegicus)
Assay: Agonist activity at GABA alpha-1-beta-2-gamma-2 receptor expressed in HEK293 cells by Whole-cell patch-clamp technique
Conditions: not given
For `Cc1[nH]cnc1CC(=O)O`, the EC50 was > 1000 µM.
